Reference: ChEMBL document CHEMBL4266056, “Discovery and Pharmacology of a Novel Somatostatin Subtype 5 (SSTR5) Antagonist: Synergy with DPP-4 Inhibition” (ACS Med Chem Lett, 2018)

Experiments:
[1] = target: T1, Somatostatin receptor type 5 (Homo sapiens, UniProt P35346); test: Antagonist activity at human SSTR5 expressed in CHO-K1 cell membranes assessed as reduction in SST-28-induced inhibition of forskolin-stimulated cAMP accumulation by LANCE assay; assay type: functional, cell-based
[2] = Oral bioavailability in mouse; assay type: ADME, organism-based; settings: in vivo
Mus musculus [3] = test: Drug uptake in mouse whole blood at 30 mg/kg, po measured at […]
[4] = target: T2, Somatostatin receptor type 5 (Mus musculus, UniProt O08858); test: Antagonist activity at mouse SSTR5 expressed in CHO-K1 cell membranes assessed as reduction in SST-28-induced inhibition of forskolin-stimulated cAMP accumulation by LANCE assay; assay type: functional, cell-based
T2 sequence (O08858 whole entry): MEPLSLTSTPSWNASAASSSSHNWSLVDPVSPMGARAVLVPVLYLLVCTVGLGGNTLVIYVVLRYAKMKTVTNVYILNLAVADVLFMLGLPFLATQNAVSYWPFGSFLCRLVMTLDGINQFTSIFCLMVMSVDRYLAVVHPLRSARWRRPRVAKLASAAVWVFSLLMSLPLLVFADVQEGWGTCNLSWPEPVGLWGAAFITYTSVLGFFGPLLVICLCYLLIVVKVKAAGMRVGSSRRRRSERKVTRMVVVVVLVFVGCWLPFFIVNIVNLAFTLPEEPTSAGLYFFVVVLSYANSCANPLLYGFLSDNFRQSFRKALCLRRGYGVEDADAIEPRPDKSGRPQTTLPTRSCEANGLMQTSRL

[5] = target: Voltage-gated inwardly rectifying potassium channel KCNH2 (Homo sapiens, UniProt Q12809); test: Inhibition of MK-499 binding to human ERG
[6] = target: T2, Somatostatin receptor type 5; test: Displacement of (3-125I-Tyr11)-SRIF-28 from mouse SSTR5 expressed in CHO-K1 cell membranes by filtration binding assay
[7] = target: T1, Somatostatin receptor type 5; test: Displacement of (3-125I-Tyr11)-SRIF-28 from human SSTR5 expressed in CHO-K1 cell membranes by filtration binding assay
Mus musculus [8] = test: Antidiabetic activity in HFD fed C57BL/6N mouse assessed as decrease in blood glucose AUC at 30 mg/kg administered as single oral dose pretreated for 60 mins followed by glucose challenge measured after 120 mins by OGTT; assay type: functional; parameters: scale not given: the % may be the effect or the level left
Procedure, shortened: (§1)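 Male C57BL/6 mice were fed HFD (D12492) for 21 days, n=3. Compound was given orally 1 h before an oral glucose load, and blood glucose was followed over 0-120 min. Read-out is the decrease in glucose AUC versus vehicle.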

[9] = target: Somatostatin receptor type 3 (Homo sapiens, UniProt P32745); test: Antagonist activity at human SSTR3 expressed in CHO-K1 cell membranes; assay type: functional, cell-based
Procedure, shortened: (§2)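 Counter-screen by filtration membrane binding: competitive displacement of radiolabeled SST-28 from cell membranes expressing human SSTR1, SSTR2, SSTR3 or SSTR4. The IC50 is the mean of at least duplicate experiments within a maximal threefold range.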

[10] = target: Somatostatin receptor type 1 (Homo sapiens, UniProt P30872); test: Antagonist activity at human SSTR1 expressed in CHO-K1 cell membranes; assay type: functional, cell-based; procedure, shortened: as §2
Mus musculus [11] = test: Antidiabetic activity in HFD fed C57BL/6N mouse assessed as decrease in blood glucose AUC at 10 mg/kg administered as single oral dose pretreated for 60 mins followed by glucose challenge measured after 120 mins by OGTT; assay type: functional; parameters: scale not given: the % may be the effect or the level left; procedure, shortened: as §1
[12] = Half life in mouse; assay type: ADME, organism-based; settings: in vivo

Chain of Voltage-gated inwardly rectifying potassium channel KCNH2 (Q12809 whole entry): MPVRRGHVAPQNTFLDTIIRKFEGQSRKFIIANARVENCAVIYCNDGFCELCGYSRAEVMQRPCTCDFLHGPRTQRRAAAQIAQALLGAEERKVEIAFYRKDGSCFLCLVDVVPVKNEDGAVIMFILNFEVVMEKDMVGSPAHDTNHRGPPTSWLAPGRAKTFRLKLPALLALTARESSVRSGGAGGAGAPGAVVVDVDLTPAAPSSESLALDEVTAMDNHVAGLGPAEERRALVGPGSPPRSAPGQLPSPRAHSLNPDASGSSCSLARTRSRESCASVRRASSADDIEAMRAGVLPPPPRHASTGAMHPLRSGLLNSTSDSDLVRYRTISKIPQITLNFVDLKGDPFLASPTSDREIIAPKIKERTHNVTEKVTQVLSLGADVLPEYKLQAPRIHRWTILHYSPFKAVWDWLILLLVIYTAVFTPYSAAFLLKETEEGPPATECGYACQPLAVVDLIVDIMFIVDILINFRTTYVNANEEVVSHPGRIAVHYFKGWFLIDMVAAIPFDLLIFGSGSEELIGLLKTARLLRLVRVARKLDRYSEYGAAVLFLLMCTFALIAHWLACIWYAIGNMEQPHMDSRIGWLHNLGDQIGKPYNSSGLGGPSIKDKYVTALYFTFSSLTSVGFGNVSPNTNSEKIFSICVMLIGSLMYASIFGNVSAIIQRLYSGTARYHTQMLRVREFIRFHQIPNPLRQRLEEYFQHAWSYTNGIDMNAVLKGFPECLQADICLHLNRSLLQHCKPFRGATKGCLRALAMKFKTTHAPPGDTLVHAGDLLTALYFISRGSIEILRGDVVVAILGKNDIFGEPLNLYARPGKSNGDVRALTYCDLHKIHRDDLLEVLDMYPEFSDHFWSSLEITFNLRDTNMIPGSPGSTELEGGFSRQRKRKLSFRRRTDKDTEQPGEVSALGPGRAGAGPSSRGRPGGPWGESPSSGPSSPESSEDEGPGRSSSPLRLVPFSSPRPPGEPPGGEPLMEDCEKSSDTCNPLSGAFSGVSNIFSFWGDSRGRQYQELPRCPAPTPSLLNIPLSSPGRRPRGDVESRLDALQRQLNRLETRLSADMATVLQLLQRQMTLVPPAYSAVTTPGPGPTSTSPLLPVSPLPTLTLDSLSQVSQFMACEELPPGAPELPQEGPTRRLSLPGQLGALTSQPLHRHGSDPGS
T1 sequence (P35346 whole entry): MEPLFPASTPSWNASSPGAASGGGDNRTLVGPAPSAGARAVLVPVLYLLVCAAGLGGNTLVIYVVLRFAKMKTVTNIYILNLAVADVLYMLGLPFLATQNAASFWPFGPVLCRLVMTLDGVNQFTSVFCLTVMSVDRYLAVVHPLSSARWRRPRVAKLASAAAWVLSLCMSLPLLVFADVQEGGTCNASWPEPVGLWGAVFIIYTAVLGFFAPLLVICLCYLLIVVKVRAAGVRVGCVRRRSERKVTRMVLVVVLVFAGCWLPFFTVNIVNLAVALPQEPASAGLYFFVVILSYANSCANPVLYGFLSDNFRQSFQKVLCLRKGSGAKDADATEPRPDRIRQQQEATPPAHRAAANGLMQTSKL
Chain of Somatostatin receptor type 1 (P30872 whole entry): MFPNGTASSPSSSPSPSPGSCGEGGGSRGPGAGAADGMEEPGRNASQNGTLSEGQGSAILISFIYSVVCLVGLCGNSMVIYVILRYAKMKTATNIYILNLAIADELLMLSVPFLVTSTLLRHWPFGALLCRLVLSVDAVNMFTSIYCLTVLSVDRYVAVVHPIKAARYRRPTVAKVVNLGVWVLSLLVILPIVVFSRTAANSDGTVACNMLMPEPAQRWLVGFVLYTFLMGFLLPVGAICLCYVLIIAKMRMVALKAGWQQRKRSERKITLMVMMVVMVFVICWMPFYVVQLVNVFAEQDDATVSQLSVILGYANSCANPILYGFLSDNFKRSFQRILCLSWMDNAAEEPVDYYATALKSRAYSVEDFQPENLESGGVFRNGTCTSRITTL
Chain of Somatostatin receptor type 3 (P32745 whole entry): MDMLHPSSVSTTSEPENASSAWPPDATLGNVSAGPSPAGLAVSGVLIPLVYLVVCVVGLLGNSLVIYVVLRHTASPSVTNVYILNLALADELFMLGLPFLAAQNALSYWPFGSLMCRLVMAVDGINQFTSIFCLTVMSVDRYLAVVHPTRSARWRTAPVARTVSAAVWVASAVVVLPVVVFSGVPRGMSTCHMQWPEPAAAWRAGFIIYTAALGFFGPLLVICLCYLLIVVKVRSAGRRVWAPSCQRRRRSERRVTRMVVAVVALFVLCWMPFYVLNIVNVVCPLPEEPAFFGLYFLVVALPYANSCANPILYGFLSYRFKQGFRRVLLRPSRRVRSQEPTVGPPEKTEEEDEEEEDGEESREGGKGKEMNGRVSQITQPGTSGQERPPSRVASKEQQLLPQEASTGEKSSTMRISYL

Compound: CCOc1cc(CN2CCC(C3CCN(S(=O)(=O)c4ccccc4)CC3)CC2)cc(OCC)c1-c1ccc(F)cc1
- IC50 [1]: 8.6 nM
- bioavailability [2]: 13%
- concentration at […] (Mus musculus [3]): 92 nM
- IC50 [4]: 28 nM
- IC50 [5]: 220 nM
- IC50 [6]: 0.8 nM
- IC50 [7]: 0.7 nM
- Activity (Mus musculus [8]): 60%

Compound: CCOc1cc(CN2CCC3(CC2)CCN(S(=O)(=O)c2cccnc2)CC3)cc(OCC)c1-c1ccc(F)cc1
- IC50 [1]: 26 nM
- IC50 [5]: 210 nM
- IC50 [7]: 13 nM

Compound: CCOc1cc(CN2CCC(c3ncc(-c4ccc(F)cc4)[nH]3)CC2)cc(OCC)c1-c1ccc(F)cc1
- IC50 [1]: 247 nM
- IC50 [9]: 119 nM
- IC50 [4]: 98 nM
- IC50 [5]: 260 nM
- IC50 [6]: 2.7 nM
- IC50 [7]: 7.6 nM

Compound: CCOc1cc(CN2CCC3(CC2)NC(=O)NC3=O)cc(OCC)c1-c1ccc(F)cc1
- IC50 [1]: 110 nM
- concentration at […] (Mus musculus [3]): 460 nM
- IC50 [4]: 7.4 nM
- IC50 [5]: 25000 nM
- IC50 [6]: 32 nM
- IC50 [7]: 83 nM
- Activity (Mus musculus [8]): 54%

Compound: CCOc1cc(CN2CCC(NC(=O)c3cncc(C)c3)CC2)cc(OCC)c1-c1ccc(F)cc1
- IC50 [1]: 3.1 nM
- IC50 [10]: < 300 nM
- Activity (Mus musculus [11]): 87%
- IC50 [4]: 2.7 nM
- IC50 [5]: 1690 nM
- IC50 [6]: 1 nM
- IC50 [7]: 1.3 nM

Compound: CCOc1cc(CN2CC[C@H]3C(Nc4nc5ccc(C(=O)O)cc5o4)CC[C@H]32)cc(OCC)c1-c1ccc(F)cc1 (relative stereo)
- IC50 [1]: 4.5 nM
- IC50 [10]: 6000 nM
- bioavailability [2]: 48%
- concentration at […] (Mus musculus [3]): 760 nM
- half-life [12]: 1.7 h
- IC50 [4]: 6.1 nM
- IC50 [5]: 15000 nM
- IC50 [6]: 16 nM
- IC50 [7]: 2.5 nM
- Activity (Mus musculus [8]): 56%

Compound: CCOc1cc(CN2CCC(Oc3nccc(Cl)n3)CC2)cc(OCC)c1-c1ccc(F)cc1
- IC50 [1]: 73 nM
- IC50 [6]: 13 nM
- IC50 [7]: 21 nM

Compound: CCOc1cc(CN2CCC(COc3cccc4cccnc34)CC2)cc(OCC)c1-c1ccc(F)cc1
- IC50 [1]: 67.8 nM
- IC50 [4]: 7.1 nM
- IC50 [5]: 210 nM
- IC50 [6]: 0.6 nM
- IC50 [7]: 2.9 nM

Compound: CCOc1cc(CN2CCC3(CC2)CC(Cc2ccc(F)cc2)C(=O)O3)cc(OCC)c1-c1ccc(F)cc1 (racemic)
- IC50 [1]: 67 nM
- IC50 [6]: 2.5 nM
- IC50 [7]: 1.6 nM
